Bioassay records deposited in PubChem by Broad Institute.
Env fusion inh – HIV envelope-mediated fusion inhibition; HeLa-JRFL Env/CEM21 cell fusion, luciferase; AID 651610; hit rate 1.1% among 360,000; inhibition, % at 12.3 µM;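 active means mean replicate inhibition score of at least 50 and every replicate individually at or above 50; inconclusive means only one of the two criteria met; inactive means mean below 50 and not all replicates reaching 50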
PGC1a acetyl inh – lowers PGC1a acetylation signal in U2OS cells; inhibition, % at 15.6 µM; AID 651687; AlphaScreen anti-acetyl-lysine; with virally co-expressed GCN5 acetyltransferase; hit rate 0.17% among 350,000;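 active means every replicate shows inhibition of at least 40%; inconclusive means mean inhibition at least 40% but some replicate below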
EWS-Fli block – EWS/Fli transcriptional activity inhibition | A673 NR0B1-luciferase reporter, viability-normalised | inhibition, % at 12.6 µM | hit rate 0.67% among 350,000 | AID 651661;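 active means mean inhibition of at least 50% after viability correction, with every replicate also passing that limit; inconclusive means mean reaches 50% but only one of two replicates passes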;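 further: firefly luciferase signal divided by Alamar Blue viability fluorescence both relative to DMSO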
FN deposition inh – fibronectin deposition inhibition. hit rate 0.086% among 350,000. AID 743247. AH1F fibroblasts, Alexa488-fibronectin deposition fluorescence, overnight. inhibition, % at 12.6 µM;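 active means mean inhibition across replicates of 30% or more, regardless of how many single replicates reach that level; inconclusive means mean under 30% yet at least half of replicates reach 30%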
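Assay system: AH1F fibroblast monolayer, labelled fibronectin deposition. Amount: 10000 cells per well. Also added: labelled fibronectin 24 nM. Compound: single-point pinned compound. Incubation: cell attachment 1 h, compound and FN exposure overnight. Detection: fluorescence after three HBSS washes, excitation 485 nm, emission 525 nm. Read-out: inhibition of fibronectin deposition signal.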
PAX8 inh HTS – PAX8 transcriptional activity inhibition; RMG-I TPO-luciferase reporter, SteadyGlo, 24 h; inhibition, % at 12.6 µM; hit rate 1.2% among 360,000; AID 652154;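 active means mean replicate inhibition at least 60% with every replicate also reaching 60%; inconclusive means only one of the two criteria is met; inactive means mean below 60% and not all replicates reaching 60%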;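 further: luciferase light reporting Pax8 driven TPO promoter activity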
FGF22 binding – FGF22 (human) thermal shift binding; Q9HCT0; recombinant FGF22 thermal shift, SYPRO orange fluorescence; percent of sucrose octasulfate shift, DMSO zero; activity (Tm shift, normalised), % at 9.99 µM; hit rate 1.5% among 340,000; AID 651658;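 active means mean Tm shift, scaled 0 neutral to 100 positive control, at about 1.3% or above, every replicate too, limit read from the data; inconclusive means no clear call, values can overlap the other calls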
Target sequence (Q9HCT0 whole entry, looked up): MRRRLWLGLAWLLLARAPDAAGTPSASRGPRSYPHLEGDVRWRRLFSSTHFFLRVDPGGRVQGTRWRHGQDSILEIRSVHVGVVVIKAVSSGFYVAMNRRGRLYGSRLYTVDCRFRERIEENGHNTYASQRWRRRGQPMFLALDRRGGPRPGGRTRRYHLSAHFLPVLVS
Each line names hits and unclear results; the compound was inactive in the other large screens; ! = repeats disagree; [ ] = another dose, or the depositor's remark. Only some compounds are listed: those with a hit (about 3.1% of all), similar ones and a draw of the others.

O=C(CC1CC1)Nc1ccc2c(c1)[C@H]1C[C@H](CC(=O)NC3CCCCC3)O[C@H](CO)[C@H]1O2	none
O=C(Cn1nnc(-c2ccccc2)n1)N1CCN(c2ccc(F)cc2)CC1	FGF22 binding 42.9 (no result: PGC1a acetyl inh)
CC1(C)COC2(OC1)C(=O)N(CN1CCOCC1)c1ccccc12	FGF22 binding 42.9
N#Cc1cccc(-c2ccc3c(c2)[C@@H]2[C@@H](CCN2S(=O)(=O)c2cccc(F)c2)[C@@H](CO)N3)c1	none (no result: Env fusion inh)
Cc1ccc(CNS(=O)(=O)c2ccccc2[N+](=O)[O-])cc1	FGF22 binding 43.5 (no result: PGC1a acetyl inh)
CCCCCCCCN1C(=O)[C@@H](CC(=O)NCc2ccc(OC)c(OC)c2)C[C@@]2(C(=O)OC)C1=C[C@H](C1CCCC1)O[C@@H]2C	none (no result: PGC1a acetyl inh)
Cc1noc(C)c1NC(=O)Nc1cccc2c1O[C@H](CN(C)C(=O)Nc1ccccc1)[C@H](C)CN([C@@H](C)CO)C2=O	none (no result: FN deposition inh)
CNC(=O)C[C@H]1CC[C@H]2[C@@H](COc3ccc(NC(=O)Nc4cccc(C)c4)cc3C(=O)N2C)O1	none (no result: Env fusion inh)
COc1ccc(S(=O)(=O)N(C)C[C@@H]2OCCCC[C@@H](C)Oc3ccc(NS(=O)(=O)c4ccc(Cl)cc4)cc3C(=O)N([C@@H](C)CO)C[C@H]2C)cc1	PAX8 inh HTS 66.2 (no result: Env fusion inh, PGC1a acetyl inh, FGF22 binding)
CC(C)NC1(C#N)CCN(Cc2ccccc2)CC1	FGF22 binding 43.3 (no result: Env fusion inh)
CCCC#Cc1cnc2c(c1)C(=O)N([C@@H](C)CO)C[C@H](C)[C@@H](CN(C)C(=O)c1ccc(F)cc1)O2	none (no result: FN deposition inh, PAX8 inh HTS)
C[C@H](CO)N1C[C@H](C)[C@@H](CN(C)Cc2ccc(C(F)(F)F)cc2)Oc2ccc(NC(=O)C3CC3)cc2CC1=O	none (no result: FN deposition inh)
CCC(=O)NC(c1ccc(Cl)cc1Cl)c1ccc2cccnc2c1O (stereo unspecified)	PAX8 inh HTS 66.1
C[C@@H]1CN([C@@H](C)CO)C(=O)c2cccc(NC(=O)c3cnccn3)c2O[C@H]1CN(C)C(=O)Nc1cccc2ccccc12	none
O=[N+]([O-])c1ccc(-c2ccc(/C=N/Nc3nc(N4CCCC4)nc(N4CCCC4)n3)o2)cc1	none
O=C(Nc1cccc(Cl)c1)Nc1nnc(-c2ccncc2)s1	Env fusion inh 56.6, PAX8 inh HTS 103.5 (no result: PGC1a acetyl inh)
CCCCN(C)S(=O)(=O)c1ccc(C(=O)N(CCN(C)C)c2nc3ccc(C)cc3s2)cc1	FGF22 binding 44.2 (no result: PGC1a acetyl inh)
CCOC(=O)NN1C(=O)c2ccccc2NC1c1ccc(OC)c(OC)c1 (stereo unspecified)	FGF22 binding 43.3
O=C(CSc1nccc(=O)[nH]1)NC1CCCc2ccccc21 (stereo unspecified)	none
C[C@@H]1CCCCO[C@H](CN(C)Cc2ccccc2)[C@H](C)CN([C@@H](C)CO)C(=O)c2cc(NC(=O)CCC(F)(F)F)ccc2O1	none (no result: FGF22 binding)
CCCN(C)C[C@H]1Oc2ncc(C#CCN(C)C)cc2C(=O)N([C@H](C)CO)C[C@@H]1C	none (no result: FN deposition inh, PAX8 inh HTS)
CNC[C@H]1OCCCC[C@@H](C)Oc2ccc(NS(=O)(=O)c3ccccc3)cc2C(=O)N([C@@H](C)CO)C[C@H]1C	none (no result: FN deposition inh)
COc1ccc(CN(C(=O)c2nsc(Cl)c2Cl)C(C(=O)NC2CCCC2)c2ccc(OC)cc2)cc1 (stereo unspecified)	FGF22 binding 43.2 (no result: PGC1a acetyl inh)
O=C(C[C@H]1C=C[C@H](NC(=O)Nc2ccccc2)[C@@H](CO)O1)NCc1ccccn1	none (no result: FN deposition inh)
Cn1c(SCC(=O)N2c3ccccc3Sc3ccccc32)nc2ccccc21	none (no result: PGC1a acetyl inh)
O=C(NCCc1ccccc1)C1CCN(C2CCN(Cc3ccco3)CC2)CC1	none
CC(C)n1c(=S)[nH]c2ccccc2c1=O	none (no result: EWS-Fli block, FN deposition inh, PAX8 inh HTS, FGF22 binding)
COCC(=O)N(C)C[C@H]1Oc2ncc(Br)cc2C(=O)N([C@H](C)CO)C[C@H]1C	Env fusion inh 79.9[16.7 µM] (no result: FN deposition inh)
O=C(NC1Cc2ccccc2C1)[C@@H]1[C@@H](CO)[C@@H]2Cn3c(ccc(-c4ccccc4)c3=O)[C@H]1N2	none (no result: Env fusion inh, FN deposition inh)
Cn1c(=O)c2c(nc(SCC(=O)NCc3ccc4c(c3)OCO4)n2Cc2ccc(F)cc2)n(C)c1=O	Env fusion inh 137 (no result: EWS-Fli block, FGF22 binding)
CC(C)NC(=O)N(C)C[C@@H]1Oc2ncc(C#CCc3ccccc3)cc2C(=O)N([C@@H](C)CO)C[C@@H]1C	none (no result: PGC1a acetyl inh, PAX8 inh HTS)
O=C(Sc1cccc2cccnc12)c1ccc(F)cc1	PAX8 inh HTS 106.2 (no result: PGC1a acetyl inh, FN deposition inh)
O=C(NCCCn1ccnc1)/C(=C/c1ccco1)NC(=O)c1cccs1	FGF22 binding 1.4
CCCNC(=O)c1cc(C2CCCCN2C(=O)c2ccc3c(c2)CCO3)on1 (stereo unspecified)	FGF22 binding 43 (no result: Env fusion inh)
CC(=O)c1cccc(NC(=O)CN(c2cccc(F)c2)S(C)(=O)=O)c1	none (no result: Env fusion inh, EWS-Fli block, FN deposition inh, PAX8 inh HTS, FGF22 binding)
COc1ccc(OCC(=O)Nc2ccccc2-c2ccccc2)cc1	none (no result: FN deposition inh)
O=C(C1CC1)N1CC(=O)N2[C@H](C1)[C@H](c1ccc(Br)cc1)[C@@H]2CO	none (no result: Env fusion inh, FGF22 binding)
COc1ccn(C2CCCCO2)c(=O)n1 (stereo unspecified)	FGF22 binding 43.1
C[C@@H]1CN([C@@H](C)CO)C(=O)Cc2cc(NC(=O)Cn3cnnn3)ccc2O[C@H]1CN(C)S(=O)(=O)c1ccccc1	none (no result: FN deposition inh)
CC1(C(=O)Nc2ccc3c(c2)OCO3)CCN1Cc1csc2ccccc12 (stereo unspecified)	Env fusion inh 63
CCC(=O)N1[C@@H](CO)[C@@H](c2ccccc2)C12CN(C(=O)Nc1ccccc1F)C2	none (no result: Env fusion inh)
CC(=O)N(C)c1ccc(OCC(O)Cn2c3ccc(Cl)cc3c3cc(Cl)ccc32)cc1 (stereo unspecified)	Env fusion inh 129.9 (no result: EWS-Fli block, FGF22 binding)
C[C@@H]1CN([C@@H](C)CO)C(=O)Cc2cc(NC(=O)c3ccncc3)ccc2O[C@H]1CN(C)S(C)(=O)=O	none (no result: FN deposition inh, FGF22 binding)
Cc1ccccc1COC(=O)c1nn(-c2ccccc2)nc1N	FN deposition inh 31 (no result: PGC1a acetyl inh)
COc1ccc(Cl)cc1NC(=O)CN(C)CC(=O)N1CC(=O)Nc2ccccc21	none (no result: Env fusion inh)
O=C(C1CCCC1)N1CC2(C1)[C@H](c1ccccc1)[C@@H](CO)N2C(=O)NC1CCCC1	none (no result: Env fusion inh, PAX8 inh HTS, FGF22 binding)
O=C(C[C@H]1CC[C@@H](NC(=O)c2cccc(F)c2)[C@@H](CO)O1)NCc1ccc(Oc2ccccc2)cc1	Env fusion inh 71[16.7 µM] (no result: FN deposition inh)
CCOc1ccc2nc(N3C(=O)CNC3=S)sc2c1	none
O=C(OCn1ncc(Cl)c(Cl)c1=O)c1ccccc1Cl	FN deposition inh active (no result: PGC1a acetyl inh, EWS-Fli block, PAX8 inh HTS, FGF22 binding)
Cn1c(=O)c2c(nc(SCC(=O)NCc3ccc4c(c3)OCO4)n2Cc2ccccc2)n(C)c1=O	none (no result: Env fusion inh, EWS-Fli block, FN deposition inh, PAX8 inh HTS, FGF22 binding)
O=C1c2ccccc2C(=O)N1CCCCN(C(=O)c1cc([N+](=O)[O-])cc([N+](=O)[O-])c1)c1ccc(Cl)cc1	PAX8 inh HTS 83 (no result: Env fusion inh, PGC1a acetyl inh)
